Several values for one entry are separate records, joined by “and”; a condition that tells them apart may be missing. Equal values may be shown once. Read-outs that look alike come from different tables or passages of the source. Marks after values point to notes of the source that are not given here.

One data set concerns CYP3A4/5. Conditions: cited from earlier work.
Data set [1] is described as follows: Urinary and faecal recovery. The data set is classed as in vivo, human. Conditions: for Radioactivity U/F ratio (urinary recovery relative to faecal recovery) / Recovery of ixabepilone in urine: 0–168 h; for Recovery of ixabepilone in urine: unchanged ixabepilone.
The conditions of data set [2]: phase I dose escalation study, 11 patients, 40 mg/m^2; cited from earlier work.
For data set [3] the following is noted: phase II, cited from earlier work.
Data set [4] in a line: Plasma pseudopharmacokinetics of total radioactivity. Format: in vivo, human. In outline:
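Same dosing, with separate, simultaneous plasma samples taken to 168 h. Total radioactivity was measured by AMS after combustion with CuO at 900°C and graphitisation at 500–550°C. Natural 14C background was subtracted, and values were converted to equivalents via carbon content and specific activity. Quantitation limit was <4 DPM/ml. Non-compartmental pseudo-parameters were derived, and AUClast ratio = parent AUClast / TRA AUClast. Outliers were assessed by Dixon's Q test.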

Data set [5] is described as follows: Stability of [14C]-labelled ixabepilone. The data set is classed as physicochemical.
Data set [6] can be described thus: Plasma pharmacokinetics of unchanged ixabepilone. The data set is classed as in vivo, human. In outline: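 Eight advanced-cancer patients received a single 3 h IV infusion of 70 mg, 80 nCi [14C]-labelled test compound in Cremophor EL:ethanol diluted in Lactated Ringer's, with oral H1/H2 premedication. Blood was drawn 0–168 h and plasma was stored below −20°C. Parent was measured by isocratic LC-ESI-MS/MS (standard curve 2–500 ng/ml). Non-compartmental analysis gave AUCinf, CL=dose/AUCinf, and infusion-corrected Vss.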

For data set [7] the following is noted: literature value, no reference given, cited from earlier work.
The mark [8] stands for this setting: inter-patient variability, flat 70 mg dose, this study.
Setting [9] is: plasma, individual patients 1-8, 3 h iv infusion 70 mg.

For `C/C(=C\c1csc(C)n1)[C@@H]1C[C@@H]2O[C@]2(C)CCC[C@H](C)[C@H](O)[C@@H](C)C(=O)C(C)(C)[C@@H](O)CC(=O)N1` [ixabepilone, 15-desoxy-15-aza-epothilone B], the CYP3A4/5 substrate result in the data set with CYP3A4/5 is “CYP3A4/5 substrate”. Besides, the “Radioactivity U/F ratio (urinary recovery relative to faecal recovery)” value was 0.48 and 0.29 and 3.05 and 0.24 and 0.31 and 0.39 and 1.97 and 0.30 in data set [1] (individual patients 1-8); 0.33^b in data set [1] (mean, patients 4 and 8 not included). Moreover, the “Recovery of ixabepilone in urine” value in data set [1] (individual patients 1-8) is 4.0 % of dose and 6.12 % of dose and 6.03 % of dose and 4.02 % of dose and 5.07 % of dose and 4.66 % of dose and 7.76 % of dose and 3.32 % of dose and 5.46 % of dose; in data set [1] (mean of 8 patients), 5.30 % of dose. In addition, the “Urinary radioactivity excreted in the first 24 h” value in data set [1] (first 24 h) was 17 % of dose. Besides, the “Ixabepilone Clrenal” value in data set [1] (individual patients 1-8) is 1.98 L/h and 1.87 L/h and 1.46 L/h and 1.16 L/h and 1.19 L/h and 1.92 L/h and 0.61 L/h and 1.58 L/h. For the same molecule, in data set [1] (of total urinary ixabepilone), the “Share of total urinary ixabepilone excreted in the first 24 h” value is reported as 76%. Also, the “Share of total urinary radioactivity excreted in the first 24 h” value in data set [1] (of total urinary radioactivity) worked out at 65%. Also, the results for the “Coefficient of variation for AUCinf of ixabepilone” value in data set [2] and in data set [6] (setting [8]) were 46% and 24%, respectively. The figures for the “Coefficient of variation for Cl of ixabepilone” value in data set [2] and in data set [6] (setting [8]) were 38% and 21%, respectively. For the same molecule, the Response rate is given as 33% in data set [3] (hormone-refractory metastatic prostate cancer); 12–44% in data set [3] (metastatic breast cancer, 6 to 40 mg/m^2 iv over 1 to 3 h); 14% in data set [3] (metastatic renal cell carcinoma); 14% in data set [3] (non-small cell lung cancer). The “Initial distribution phase, duration” value in data set [4] (TRA in plasma) and in data set [6] (unchanged ixabepilone in plasma) was “approximately 10 h” each time. Also, the “AUClast ratio (AUClast ixabepilone / AUClast TRA)” value in data set [4] (plasma, individual patients 1-8, patient 1 outlier) is 0.26 and 0.06 and 1.62^b and 0.25 and 0.19 and 0.12 and 0.18. Moreover, the “Stability of labelled drug (autoradiolysis)” value in data set [5] (conventional [14C]-levels (100 μCi in a typical human radio-tracer study)) was “very unstable”; in data set [5] (specific activity of 1.5 μCi/mg) it was “unstable”; in data set [5] (specific activity of less than 10 nCi/mg), “stable”. Besides, the “Time to maximum plasma concentration” value in data set [6] (3 h infusion, in words) is “around the end of infusion”. Further, the clearance (usually a measure of how efficiently the substance is removed, as volume per time) in data set [6] (human, plasma, intravenous, 70 mg, Ixabepilone Cl, mean of 8 patients) was 422 mL/min. Further, the distribution volume (Vd) (usually the apparent volume that relates the amount in the body to the concentration in plasma or blood) in data set [6] (human, plasma, intravenous, 70 mg, Ixabepilone Vss, plasma, mean of 8 patients) is 1150 L. The Half-life in data set [6] (human, plasma, intravenous, 70 mg, Ixabepilone t1/2, plasma, mean of 8 patients) was above 50 h. In data set [6] (setting [9]), the “Ixabepilone AUCinf” value was 2220 ng·h/mL and 3350 ng·h/mL and 2970 ng·h/mL and 2990 ng·h/mL and 4320 ng·h/mL and 2520 ng·h/mL and 2290 ng·h/mL. Also, the “Ixabepilone AUClast” value in data set [6] (setting [9]) was 1930 ng·h/mL and 3060 ng·h/mL and 2750 ng·h/mL and 2830 ng·h/mL and 3820 ng·h/mL and 2420 ng·h/mL and 2170 ng·h/mL. Also, the “Ixabepilone Cl” value in data set [6] (setting [9]) was 31.6 L/h and 20.9 L/h and 23.6 L/h and 23.4 L/h and 16.2 L/h and 27.8 L/h and 30.5 L/h. Also, the “Ixabepilone Vss” value in data set [6] (setting [9]) was 1520 L and 1635 L and 1275 L and 1174 L and 929 L and 1027 L and 756 L and 912 L. For the same molecule, in data set [6] (setting [9]), the “Ixabepilone t1/2” value was 71.5 h and 47.2 h and 51.7 h and 53.0 h and 67.4 h and 23.5 h and 36.7 h.

As for `CC[C@]1(O)C[C@H]2CN(CCc3c([nH]c4ccccc34)[C@@](C(=O)OC)(c3cc4c(cc3OC)N(C=O)[C@H]3[C@@](O)(C(=O)OC)[C@H](OC(C)=O)[C@]5(CC)C=CCN6CC[C@]43[C@@H]65)C2)C1` [vincristine], the Half-life result in data set [7] (in words) is “several days”.

For `CC[C@]1(O)C[C@@H]2CN(CCc3c([nH]c4ccccc34)[C@@](C(=O)OC)(c3cc4c(cc3OC)N(C)[C@H]3[C@@](O)(C(N)=O)[C@H](O)[C@]5(CC)C=CCN6CC[C@]43[C@@H]65)C2)C1` [vindesine], the Half-life in data set [7] was 12 to 42 h.

(Values after paper PMC1915607 (Investigational New Drugs, 2007).)
